Results: ChEMBL document CHEMBL4513216, “Probing the Open Global Health Chemical Diversity Library for Multistage-Active Starting Points for Next-Generation Antimalarials” (ACS Infect Dis, 2020)

Experiment: Toxicity liver stage against HepG2, at 10uM
Assay type: cell-based
Set-up: test concentration 10 uM, cell line HepG2-A16-CD81EGFP
Settings: human, HepG2-A16-CD81EGFP cells; read-out: INHIBITION
How it was run: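 Uninfected HepG2-A16-CD81EGFP cells, 3 × 10^3 per well, 1536-well, plated on prespotted compound at 10 μM final, parasite-free screening media added to match infected plates; puromycin 10 μM positive, DMSO 0.5% negative; run in parallel with 48 h PbLuc assay at 37 °C, 5% CO2; viability by CellTiter-Glo luminescence, normalized to controls.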

Row | Compound | cytotoxicity at 10 µM [%]
1 | COc1ccc(C2=NOC(C(=O)N3CCCc4ccccc43)C2)cc1 (stereo unspecified) | 0.863
2 | COC(=O)[C@@H]1Cc2ncn(C(C)C)c2CN1S(=O)(=O)Cc1ccccc1 | -2.51
3 | CC(=O)N1N=C(Cc2ccccc2)OC1C(=O)NCC(C)C (stereo unspecified) | -4.52
4 | Cc1cccc(OC2CCN(C(=O)c3ccc4ncsc4c3)CC2)n1 | -3.78
5 | CN(C)C(=O)N1CCC2(CCC(C(=O)N3CCCC3)O2)CC1 (stereo unspecified) | -0.125
6 | CCN1CC2(CCCCN2C(=O)c2ccn(C)n2)CC1=O (stereo unspecified) | 10.5
7 | c1cnc(N2CCCC3(CCN(Cc4cccs4)C3)C2)nc1 (stereo unspecified) | 2.58
8 | O=S(=O)(C1CC1)N1CCC2(CC1)COC(COc1ccccn1)C2 (stereo unspecified) | 3.35
9 | Cc1ccc(S(=O)(=O)N2CCCC3(CCCN3S(C)(=O)=O)C2)cc1F (stereo unspecified) | 2.05
10 | COCc1ncn2c1CN(C(=O)c1ccc[nH]1)CC2 | 1.84
11 | COCCN1Cc2ccccc2C2(CCN(S(C)(=O)=O)CC2)C1 | 0.121
12 | COCCO[C@@H]1C[C@H]2CN(C(=O)c3cccnc3)CCN2C1 | -4.58
13 | COCc1nn(C(C)C)c2c1CCN(Cc1ccsc1)C2 | -4.51
14 | CC(C)CC(NC(=O)Nc1ccc(F)c(Cl)c1)C(=O)O (stereo unspecified) | 8.19
15 | COc1cc(C2CC(=O)Nc3c2c(=O)[nH]n3C2CCCCC2)ccc1O (stereo unspecified) | -0.607
16 | COc1cccc(CNC(=O)CC2CSc3ncc(C)c(=O)n32)c1 (stereo unspecified) | 10.4
17 | Cc1nn(Cn2ccc(C(=O)N3CCC(C)CC3)n2)c(C)c1Cl | -2.36
18 | CCn1ccc(NC(=O)C2CCC(=O)N2Cc2ccc(C)o2)n1 (stereo unspecified) | 6.17
19 | Cc1cc(C2CCCN(S(=O)(=O)N(C)C)C2)ccn1 (stereo unspecified) | 21.4

Row | Compound | cytotoxicity at 10 µM [%]
20 | CC[C@@H](Cn1ncc2ccccc2c1=O)NC(=O)c1cnc(C)cn1 | 7.92
21 | CN(C)CC(=O)N1CCOCC(Cc2ccccn2)C1 (stereo unspecified) | 5.88
22 | CNC(=O)c1cn[nH]c1C1CCCN1C(=O)c1ccccn1 (stereo unspecified) | 8.52
23 | COCC(=O)N1CCN(C)C(=O)C(Cc2ccccc2-c2cccs2)C1 (stereo unspecified) | -3.73
24 | CNC(=O)c1cn[nH]c1C1CCCN1C(=O)c1cccnc1 (stereo unspecified) | -23.3
25 | O=C(Cc1ccccc1)N1CCOC(c2nc(-c3ncccn3)no2)C1 (stereo unspecified) | -22.6
26 | Cc1cc(C(F)(F)F)nc(N(C)Cc2c(C)noc2C)n1 | -13.2
27 | CS(=O)(=O)c1ccccc1-n1cc(NC(=O)CC(F)(F)F)cn1 | 1.42
28 | CC(SCCC(=O)NC(N)=O)c1cccc(F)c1 (stereo unspecified) | 5.28
29 | CC(=O)N(C)CC(=O)NC(CC(C)C)c1cccs1 (stereo unspecified) | -1.49
30 | CC(C)OCCCNC(=O)CN1CCN(c2nccs2)CC1 | 3.44
31 | CC(C)OCCC1CCCCN1S(=O)(=O)c1cnn(C)c1 (stereo unspecified) | 5.68
32 | COc1nc(C)ccc1CNC(=O)NC(c1ncc(C)s1)C1CC1 (stereo unspecified) | -2.3
33 | CC(C)NC(=O)CNC(=O)c1csc(Cc2ccccc2F)n1 | -4.44
34 | CNC(=O)c1ccc(NC2CCN(CC(F)(F)F)C2=O)cc1Cl (stereo unspecified) | -1.13
35 | CC(C)N1CCC(CNC(=O)CCc2cc(F)ccc2F)C1 (stereo unspecified) | -5.38
36 | CN1CCC(C(=O)N2CCC(=Cc3cccc(F)c3)CC2)CC1=O (stereo unspecified) | -2.19
37 | N#Cc1cnc(NC2CCN(C(=O)C3CC3)CC2)c(Cl)c1 | -7.32
38 | CCS(=O)(=O)NC1CCCN(Cc2ccn(C)c(=O)c2)C1 (stereo unspecified) | -1.82

Row | Compound | cytotoxicity at 10 µM [%]
39 | Cc1nnc(C(C)Nc2ccc(OCCc3ccccc3)nc2)o1 (stereo unspecified) | -4.08
40 | CCC(C)(CNC(=O)Nc1nccs1)N1CCOCC1 (stereo unspecified) | -6.46
41 | CC(C)NC(=O)NCc1ccccc1NS(=O)(=O)c1ccccc1 | 9.6
42 | CCNC(=O)NCc1ccnc(N(C)C)n1 | -0.786
43 | Cn1c(C(=O)N2CCC(C(N)=O)C2)c(Cl)c2ccccc21 (stereo unspecified) | 2.03
44 | CC(CCO)Nc1cccc(C(F)(F)F)n1 (stereo unspecified) | -2.8
45 | CN(C)C(CNC(=O)c1ccc(-n2cnnn2)cc1)c1ccccc1Cl (stereo unspecified) | -8.16
46 | NC(=O)c1ccc(CNCC2CCN(CCO)CC2)cc1 | -9.93
47 | COc1ccc(Cn2ccnc2)cc1F | -7.27
48 | CCOC(=O)c1nc(CN2CCC(NC(=O)C(C)C)CC2)cs1 | -2.98
49 | CN(Cc1ccsc1)C(=O)c1ccc(F)c(NS(C)(=O)=O)c1 | -5.7
50 | COc1ccccc1C(NC(=O)C1CCCC1)c1noc(C)n1 (stereo unspecified) | -2.17
51 | O=C(C1CCCOC1)N1CCc2ccc(F)cc21 (stereo unspecified) | 2.35
52 | O=C1CCC(C(=O)NCCOc2cccc(Cl)c2Cl)CN1 (stereo unspecified) | 4.48
53 | Cc1cccc(CN2CCN(C(=O)c3ccc(C)[nH]c3=O)CC2)c1 | 12.8
54 | O=C1CCC(C(=O)Nc2ccc(=O)n(Cc3ccc(Cl)c(Cl)c3)c2)N1 (stereo unspecified) | -8.47
55 | CC(C)c1ncc(Cl)c(C(=O)N2CCCN3CCCC3C2)n1 (stereo unspecified) | -10.2
56 | CC(=O)NCc1ccc(C(=O)Nc2ccc3c(c2)C(=O)NC3)cc1 | 0.202
